Source: ChEMBL document CHEMBL1275556, “High prevalence of plasmid-mediated quinolone resistance genes qnr and aac(6')-Ib-cr in clinical isolates of Enterobacteriaceae from nine teaching hospitals in China” (2008)

Tests used:
Escherichia coli [1] = test: Antimicrobial activity against aac(6')-Ib-cr-negative Escherichia coli PU12T harboring wild-type GyrA, GyrB, ParC and qnrS genes by agar dilution method; format: functional
In short: (§1)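 MICs were determined by the CLSI agar dilution method (M7-A7) and interpreted against CLSI M100-S17 breakpoints.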

Citrobacter freundii [2] = test: Antimicrobial activity against aac(6')-Ib-cr-positive Citrobacter freundii PU55 harboring GyrA T83I, ParC S80I mutant, wild-type GyrB, qnrA genes by agar dilution method; format: functional; in short: as §1
Citrobacter freundii [3] = test: Antimicrobial activity against aac(6')-Ib-cr-positive Citrobacter freundii PU55T harboring wild-type GyrA, ParC, GyrB and qnrA genes by agar dilution method
Enterobacter cloacae [4] = test: Antimicrobial activity against aac(6')-Ib-cr-negative Enterobacter cloacae SH39 harboring GyrA S83I, ParC S80I mutant, wild-type GyrB and qnrA genes by agar dilution method; format: functional
Enterobacter cloacae [5] = test: Antimicrobial activity against aac(6')-Ib-cr-negative Enterobacter cloacae SH39T harboring qnrA gene by agar dilution method; format: functional
Klebsiella pneumoniae [6] = test: Antimicrobial activity against aac(6')-Ib-cr-negative Klebsiella pneumoniae SY22 harboring GyrA S83I, ParC S80I mutant, wild-type GyrB and qnrS genes by agar dilution method; format: functional; in short: as §1
Klebsiella pneumoniae [7] = test: Antimicrobial activity against aac(6')-Ib-cr-negative Klebsiella pneumoniae SY22T harboring qnrS gene by agar dilution method; format: functional; in short: as §1
Klebsiella pneumoniae [8] = test: Antimicrobial activity against aac(6')-Ib-cr-positive Klebsiella pneumoniae SY26 harboring GyrA S83I, ParC S80I mutant, wild-type GyrB and qnrB genes by agar dilution method; format: functional
In short: (§2)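 MICs were determined on clinical isolates by CLSI agar dilution (M7-A7) and interpreted against CLSI M100-S17 breakpoints.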

Klebsiella pneumoniae [9] = test: Antimicrobial activity against aac(6')-Ib-cr-positive Klebsiella pneumoniae SY26T harboring wild-type GyrA, ParC, GyrB and qnrB genes by agar dilution method; format: functional
In short: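 Transconjugants were made by conjugating a qnr/aac(6')-Ib-cr donor with azide-resistant E. coli J53. MICs were read by CLSI agar dilution (M7-A7) and interpreted per M100-S17.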

Citrobacter freundii [10] = test: Antimicrobial activity against aac(6')-Ib-cr-positive Citrobacter freundii TJ15 harboring GyrA T83I, ParC S80I mutant, wild-type GyrB, qnrB genes by agar dilution method; format: functional; in short: as §1
Citrobacter freundii [11] = test: Antimicrobial activity against aac(6')-Ib-cr-positive Citrobacter freundii TJ15T harboring wild-type GyrA, ParC, GyrB genes by agar dilution method; format: functional; in short: as §1
Enterobacter cloacae [12] = test: Antimicrobial activity against aac(6')-Ib-cr-negative Enterobacter cloacae WH42 harboring wild-type GyrA, ParC, GyrB and qnrA genes by agar dilution method; format: functional
Enterobacter cloacae [13] = test: Antimicrobial activity against aac(6')-Ib-cr-negative Enterobacter cloacae WH42T harboring qnrA gene by agar dilution method; format: functional
Klebsiella pneumoniae [14] = test: Antimicrobial activity against aac(6')-Ib-cr-positive Klebsiella pneumoniae WH99 harboring wild-type GyrA, ParC, GyrB and qnrB genes by agar dilution method; format: functional; in short: as §2
Klebsiella pneumoniae [15] = test: Antimicrobial activity against aac(6')-Ib-cr-positive Klebsiella pneumoniae WH99T harboring qnrB gene by agar dilution method; format: functional
In short: (§3)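 Transconjugants were made by conjugating a qnr/aac(6')-Ib-cr donor with azide-resistant E. coli J53. Selection used Trypticase soy agar with sodium azide 150 µg/ml and sulfamethoxazole 180 µg/ml. […] MICs were read by CLSI agar dilution (M7-A7) and interpreted per M100-S17.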

Escherichia coli [16] = test: Antimicrobial activity against Escherichia coli J53 harboring wild-type GyrA, ParC, GyrB genes by agar dilution method
Escherichia coli [17] = test: Antimicrobial activity against aac(6')-Ib-cr-negative Escherichia coli PU12 harboring GyrA S83L mutant, wild-type GyrB, ParC and qnrS genes by agar dilution method; format: functional; in short: as §1
Escherichia coli [18] = test: Antimicrobial activity against aac(6')-Ib-cr-positive Escherichia coli FJ3 harboring GyrA S83L, ParC S80R mutant, wild-type GyrB and qnrB genes by agar dilution method; format: functional; in short: as §1
Escherichia coli [19] = test: Antimicrobial activity against aac(6')-Ib-cr-positive Escherichia coli FJ3T harboring wild-type GyrA, ParC, GyrB and qnrB genes by agar dilution method
Enterobacter cloacae [20] = test: Antimicrobial activity against aac(6')-Ib-cr-negative Enterobacter cloacae FJ61 harboring GyrA S83I, GyrA D87A, ParC S80I mutant, wild-type GyrB and qnrS genes by agar dilution method; format: functional
Enterobacter cloacae [21] = test: Antimicrobial activity against aac(6')-Ib-cr-negative Enterobacter cloacae FJ61T harboring qnrS gene by agar dilution method; format: functional
Enterobacter cloacae [22] = test: Antimicrobial activity against aac(6')-Ib-cr-positive Enterobacter cloacae FJ63 harboring GyrA S83I, GyrA D87A, ParC S80I mutant, wild-type GyrB and qnrS genes by agar dilution method; format: functional
Enterobacter cloacae [23] = test: Antimicrobial activity against aac(6')-Ib-cr-positive Enterobacter cloacae FJ63T harboring qnrS gene by agar dilution method; format: functional
Enterobacter cloacae [24] = test: Antimicrobial activity against aac(6')-Ib-cr-negative Enterobacter cloacae FJ67 harboring […] and qnrS genes by agar dilution method; format: functional
Enterobacter cloacae [25] = test: Antimicrobial activity against aac(6')-Ib-cr-negative Enterobacter cloacae FJ67T harboring qnrS gene by agar dilution method; format: functional
Klebsiella pneumoniae [26] = test: Antimicrobial activity against aac(6')-Ib-cr-positive Klebsiella pneumoniae GZ40 harboring GyrA S83I, ParC S80I mutant, wild-type GyrB and qnrB genes by agar dilution method; format: functional; in short: as §1
Klebsiella pneumoniae [27] = test: Antimicrobial activity against aac(6')-Ib-cr-positive Klebsiella pneumoniae GZ40T harboring qnrB gene by agar dilution method
Enterobacter cloacae [28] = test: Antimicrobial activity against aac(6')-Ib-cr-negative Enterobacter cloacae GZ47 harboring qnrB and qnrS genes by agar dilution method; format: functional
Enterobacter cloacae [29] = test: Antimicrobial activity against aac(6')-Ib-cr-negative Enterobacter cloacae GZ47T harboring qnrB gene by agar dilution method; format: functional
Enterobacter cloacae [30] = test: Antimicrobial activity against aac(6')-Ib-cr-negative Enterobacter cloacae GZ51 harboring qnrA gene by agar dilution method; format: functional
Enterobacter cloacae [31] = test: Antimicrobial activity against aac(6')-Ib-cr-negative Enterobacter cloacae GZ51T harboring qnrA gene by agar dilution method; format: functional
Citrobacter freundii [32] = test: Antimicrobial activity against aac(6')-Ib-cr-positive Citrobacter freundii JN1 harboring GyrA T83I, ParC S80I mutant, wild-type GyrB and qnrA genes by agar dilution method; format: functional; in short: as §1
Citrobacter freundii [33] = test: Antimicrobial activity against aac(6')-Ib-cr-positive Citrobacter freundii JN1T by agar dilution method; format: functional; in short: as §1
Klebsiella pneumoniae [34] = test: Antimicrobial activity against aac(6')-Ib-cr-positive Klebsiella pneumoniae JN132 harboring GyrA S83I, ParC S80I mutant, wild-type GyrB and qnrB genes by agar dilution method; format: functional; in short: as §2
Klebsiella pneumoniae [35] = test: Antimicrobial activity against aac(6')-Ib-cr-positive Klebsiella pneumoniae JN132T harboring qnrB gene by agar dilution method; format: functional; in short: as §3
Klebsiella pneumoniae [36] = test: Antimicrobial activity against aac(6')-Ib-cr-positive Klebsiella pneumoniae JN41 harboring GyrA S83I, ParC S80I mutant, wild-type GyrB and qnrB genes by agar dilution method; format: functional; in short: as §2
Klebsiella pneumoniae [37] = test: Antimicrobial activity against aac(6')-Ib-cr-positive Klebsiella pneumoniae JN41T harboring qnrB gene by agar dilution method; format: functional; in short: as §3
Citrobacter freundii [38] = test: Antimicrobial activity against aac(6')-Ib-cr-negative Citrobacter freundii JN64 harboring GyrA T83I, wild-type ParC, GyrB and qnrA genes by agar dilution method; format: functional; in short: as §1
Citrobacter freundii [39] = test: Antimicrobial activity against aac(6')-Ib-cr-negative Citrobacter freundii JN64T harboring qnrA gene by agar dilution method; format: functional; in short: as §1
Citrobacter freundii [40] = test: Antimicrobial activity against aac(6')-Ib-cr-positive Citrobacter freundii JS33 harboring GyrA T83I mutant, wild-type ParC, GyrB, qnrA and qnrB genes by agar dilution method; format: functional; in short: as §1
Citrobacter freundii [41] = test: Antimicrobial activity against aac(6')-Ib-cr-positive Citrobacter freundii JS33T harboring qnrA gene by agar dilution method; format: functional; in short: as §1

Measured: MIC

CO[C@@]1(NC(=O)Cc2cccs2)C(=O)N2C(C(=O)O)=C(COC(N)=O)CS[C@@H]21 [CEFOXITIN]
256 µg/mL: Klebsiella pneumoniae [8] | Citrobacter freundii [10] | Klebsiella pneumoniae [14] | Enterobacter cloacae [20] | Enterobacter cloacae [22] | Enterobacter cloacae [28]
64 µg/mL: Citrobacter freundii [11] | Klebsiella pneumoniae [15] | Klebsiella pneumoniae [34] | Klebsiella pneumoniae [35]
8 µg/mL: Klebsiella pneumoniae [6] | Escherichia coli [18] | Citrobacter freundii [39]
> 256 µg/mL: Citrobacter freundii [2] | Enterobacter cloacae [4] | Enterobacter cloacae [12] | Enterobacter cloacae [24] | Enterobacter cloacae [30] | Citrobacter freundii [32] | Citrobacter freundii [38] | Citrobacter freundii [40]
16 µg/mL: Klebsiella pneumoniae [9]
2 µg/mL: Citrobacter freundii [3] | Enterobacter cloacae [13] | Escherichia coli [16] | Escherichia coli [19] | Klebsiella pneumoniae [27] | Citrobacter freundii [33] | Klebsiella pneumoniae [37] | Citrobacter freundii [41]
32 µg/mL: Klebsiella pneumoniae [26] | Enterobacter cloacae [29]
4 µg/mL: all other assays above

NCC[C@H](O)C(=O)N[C@@H]1C[C@H](N)[C@@H](O[C@H]2O[C@H](CN)[C@@H](O)[C@H](O)[C@H]2O)[C@H](O)[C@H]1O[C@H]1O[C@H](CO)[C@@H](O)[C@H](N)[C@H]1O [AMIKACIN]
16 µg/mL: Enterobacter cloacae [12] | Enterobacter cloacae [13] | Enterobacter cloacae [25]
64 µg/mL: Klebsiella pneumoniae [8] | Enterobacter cloacae [23] | Klebsiella pneumoniae [34] | Klebsiella pneumoniae [35]
> 256 µg/mL: Enterobacter cloacae [22] | Enterobacter cloacae [30] | Enterobacter cloacae [31] | Citrobacter freundii [38] | Citrobacter freundii [39]
8 µg/mL: Escherichia coli [17] | Klebsiella pneumoniae [26]
1 µg/mL: Escherichia coli [16] | Enterobacter cloacae [28] | Enterobacter cloacae [29]
32 µg/mL: Klebsiella pneumoniae [9] | Enterobacter cloacae [24]
2 µg/mL: Enterobacter cloacae [4] | Enterobacter cloacae [5] | Klebsiella pneumoniae [6] | Klebsiella pneumoniae [7] | Klebsiella pneumoniae [14] | Klebsiella pneumoniae [15] | Escherichia coli [19] | Enterobacter cloacae [20] | Enterobacter cloacae [21] | Citrobacter freundii [33]
4 µg/mL: all other assays above
